The values below come from ChEMBL document CHEMBL4028836, “Optimization of M4 positive allosteric modulators (PAMs): The discovery of VU0476406, a non-human primate in vivo tool compound for translational pharmacology” (Bioorg Med Chem Lett, 2017).

Structures are written as SMILES. Active and inactive are the calls of the source. The rule behind the calls is not given here. Some results are limits rather than exact numbers.

Data set [1] in a line: Oral bioavailability in rat at 10 mg/kg. The settings on record: in vivo. It is filed as ADME, organism-based. An outline of the steps:
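Rat oral bioavailability from a 10 mg/kg solution dose. Separately, the HCl salt was dosed as a suspension.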

A short description of data set [2]: Elimination half life in dog at 3 mg/kg, iv or po. The class given is ADME, organism-based, Canis lupus familiaris. The following applies: in vivo, read-out: beta t1/2 (converted).
Data set [3] can be described thus: Volume of distribution at steady state in dog at 3 mg/kg, iv or po. The class given is ADME, organism-based, Canis lupus familiaris. The following applies: in vivo, read-out: Vdss. An outline of the steps:
(§1)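 Dog IV and PO pharmacokinetics. Oral bioavailability from a 3 mg/kg suspension dose of the HCl salt.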

The nature of data set [4]: Oral bioavailability in dog at 3 mg/kg. The following applies: in vivo. It is filed as ADME, organism-based, Canis lupus familiaris. A digest of the protocol: as §1
Data set [5] relates to Cynomolgus monkey. The data set is described as follows: Elimination half life in cynomolgus monkey at 10 mg/kg, iv. It is filed as ADME, organism-based, Macaca fascicularis. The following applies: in vivo.
Data set [6] concerns Cynomolgus monkey. Nature of the data set: Volume of distribution at steady state in cynomolgus monkey at 10 mg/kg, iv. It is filed as ADME, organism-based, Macaca fascicularis. The settings on record: in vivo.
Data set [7] in a line: Oral bioavailabilty in cynomolgus monkey at 10 mg/kg. The class given is ADME, organism-based, Macaca fascicularis. The settings on record: in vivo. A digest of the protocol: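 Cynomolgus monkey oral bioavailability from a 10 mg/kg solution dose of the HCl salt.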
In data set [8] the target is T1, Muscarinic acetylcholine receptor M4 (Homo sapiens, UniProt P08173).
T1 sequence (P08173 whole entry): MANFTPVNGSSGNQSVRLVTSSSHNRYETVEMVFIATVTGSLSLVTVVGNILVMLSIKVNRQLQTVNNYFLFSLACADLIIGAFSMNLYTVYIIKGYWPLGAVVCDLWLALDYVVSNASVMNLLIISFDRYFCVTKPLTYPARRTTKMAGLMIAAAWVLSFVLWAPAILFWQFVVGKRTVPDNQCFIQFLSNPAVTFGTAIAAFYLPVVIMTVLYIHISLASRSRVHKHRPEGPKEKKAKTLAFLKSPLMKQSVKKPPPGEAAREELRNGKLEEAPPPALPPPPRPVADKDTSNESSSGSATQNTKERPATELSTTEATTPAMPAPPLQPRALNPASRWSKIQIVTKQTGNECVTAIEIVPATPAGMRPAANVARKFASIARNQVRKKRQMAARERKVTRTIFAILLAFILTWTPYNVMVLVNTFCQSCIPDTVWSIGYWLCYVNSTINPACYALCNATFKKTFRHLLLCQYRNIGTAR
The data set is described as follows: Positive allosteric modulation of human M4 receptor expressed in CHO cells coexpressing Gqi5 assessed as increase in acetylcholine-induced calcium mobilization. It is filed as functional, cell-based. An outline of the steps: (§2)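 Calcium mobilization in CHO cells expressing hM4 with Gqi5. Compound added in presence of a fixed EC20 concentration of acetylcholine. Values are means of three independent experiments, each run in triplicate.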
In general terms: A change in cytosolic calcium serves as a functional read-out for many receptors and channels.

For data set [9], the target named is T2, Muscarinic acetylcholine receptor M4 (Homo sapiens) (UniProt P08173).
T2 sequence (whole entry): T1 sequence (P08173 whole entry)
The data set is described as follows: Positive allosteric modulation of human M4 receptor expressed in CHO cells coexpressing Gqi5 assessed as increase in acetylcholine-induced calcium mobilization relative to acetylcholine. It is filed as functional, cell-based. A digest of the protocol: as §2

Data set [10] concerns the target T3, Cytochrome P450 1A2 (Homo sapiens, UniProt P05177).
T3 sequence (P05177 whole entry): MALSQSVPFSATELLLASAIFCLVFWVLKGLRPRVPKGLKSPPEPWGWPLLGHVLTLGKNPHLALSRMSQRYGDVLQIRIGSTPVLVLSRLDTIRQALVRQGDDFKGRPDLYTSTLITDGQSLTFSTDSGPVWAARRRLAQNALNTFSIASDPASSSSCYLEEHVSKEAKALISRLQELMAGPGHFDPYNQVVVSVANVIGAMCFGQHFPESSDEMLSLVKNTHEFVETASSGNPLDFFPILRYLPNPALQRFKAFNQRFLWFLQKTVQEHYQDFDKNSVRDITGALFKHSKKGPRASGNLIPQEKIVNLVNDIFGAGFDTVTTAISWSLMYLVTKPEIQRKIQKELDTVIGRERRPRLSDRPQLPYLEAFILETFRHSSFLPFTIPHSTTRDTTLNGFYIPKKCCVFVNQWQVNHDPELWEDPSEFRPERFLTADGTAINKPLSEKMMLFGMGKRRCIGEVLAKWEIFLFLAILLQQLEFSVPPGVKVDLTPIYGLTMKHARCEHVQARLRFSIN
Nature of the data set: Inhibition of CYP1A2 (unknown origin). It is filed as ADME.

Data set [11] has as its target Cytochrome P450 2C9 (Homo sapiens, UniProt P11712). Nature of the data set: Inhibition of CYP2C9 (unknown origin). It is filed as ADME.
Data set [12] concerns the target Cytochrome P450 2D6 (Homo sapiens, UniProt P10635). Nature of the data set: Inhibition of CYP2D6 (unknown origin). It is filed as ADME.
Data set [13] has as its target Cytochrome P450 3A4 (Homo sapiens, UniProt P08684). The data set is described as follows: Inhibition of CYP3A4 (unknown origin). The class given is ADME.
The test system of data set [14] is Rattus norvegicus. The data set is described as follows: Elimination half-life in Sprague-Dawley rat at 0.1 to 1 mg/kg, iv. It is filed as ADME, organism-based. The settings on record: in vivo.
A short description of data set [15]: Brain to plasma permeability coefficient, Kp of the compound in Sprague-Dawley rat at 0.1 to 0.2 mg/kg, iv measured at 0.25 hrs post dose. It is filed as ADME, organism-based. An outline of the steps:
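Sprague-Dawley rats were dosed IV at 0.1–0.2 mg/kg, with brain and plasma sampled at 0.25 hr. Brain:plasma Kp was calculated, with Kp,uu where unbound fractions were available.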

Data set [16] has as its system MDR1 (P-gp). Nature of the data set: Efflux ratio of permeability in MDCK2-MDR1 cells. The following applies: dog, MDCK-MDR1. It is filed as ADME, cell-based, Canis lupus familiaris.
Data set [17] can be described thus: Unbound plasma concentration in human. The class given is ADME, cell-free.
The nature of data set [18]: Unbound plasma concentration in rat. The class given is ADME, cell-free.
The nature of data set [19]: Unbound brain concentration in rat. It is filed as ADME, tissue-based.
The nature of data set [20]: Brain to plasma permeability coefficient, Kp of the compound in cynomolgus monkey at 145 MBq, iv measured at 2 hrs post dose by PET analysis. The class given is ADME, organism-based, Macaca fascicularis. A digest of the protocol:
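PET study in one cynomolgus monkey given a single IV dose of [18F]-labelled compound (145 MBq), with roughly 2 hr of data acquisition after dosing. Whole and regional brain distribution of total and calculated unbound compound was determined.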

Data set [21] is described as follows: Ratio of unbound brain to plasma concentration in cynomolgus monkey at 145 MBq, iv measured at 2 hrs post dose by PET analysis. It is filed as ADME, organism-based, Macaca fascicularis. The following applies: read-out: K(p,uu,brain). An outline of the steps:
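Whole and regional brain distribution of total and calculated unbound drug in one cynomolgus monkey. PET after a single IV dose of [18F]-labelled compound (145 MBq), with about 2 h of data acquisition post-dose.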

The nature of data set [22]: Ratio of unbound CSF to plasma concentration in cynomolgus monkey at 145 MBq, iv measured at 2 hrs post dose by PET analysis. It is filed as ADME, organism-based, Macaca fascicularis.
Data set [23] has as its target Muscarinic acetylcholine receptor M4 (Rattus norvegicus) (UniProt P08485). The data set is described as follows: Positive allosteric modulation of rat M4 receptor assessed as increase in acetylcholine-induced calcium mobilization relative to acetylcholine. The class given is functional. A digest of the protocol: (§3)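 M4 PAM concentration-response curves measured by calcium mobilization at the stated species' receptor. Potency reported as EC50/pEC50 and efficacy as % of acetylcholine maximum.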

For data set [24], the species on record is Canis lupus familiaris. Nature of the data set: Positive allosteric modulation of dog M4 receptor assessed as increase in acetylcholine-induced calcium mobilization relative to acetylcholine. A digest of the protocol:
as §3

For data set [25], the species on record is Macaca fascicularis. The data set is described as follows: Positive allosteric modulation of cynomolgus monkey M4 receptor assessed as increase in acetylcholine-induced calcium mobilization relative to acetylcholine. A digest of the protocol:
as §3

Data set [26] has as its target Muscarinic acetylcholine receptor M4 (Rattus norvegicus) (UniProt P08485). Nature of the data set: Displacement of [3H]NMS from rat M4 receptor. An outline of the steps:
(§4)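 Competition binding of ACh against [3H]-N-methylscopolamine at M4 of each species. Combined with ACh concentration-response fold-shift Ca2+ mobilization data to fit operational model parameters (KB, α, β). n=3–4, each in duplicate.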
In general terms: Loss of bound radioactivity is the signal in a displacement assay; it reports binding, not function.

Data set [27] concerns the target T2, Muscarinic acetylcholine receptor M4 (Homo sapiens). Nature of the data set: Displacement of [3H]NMS from human M4 receptor. An outline of the steps:
as §4

The species named for data set [28] is Macaca fascicularis. Nature of the data set: Displacement of [3H]NMS from cynomolgus monkey M4 receptor. An outline of the steps:
as §4

The species named for data set [29] is Canis lupus familiaris. The data set is described as follows: Activity at dog M2 receptor.
The species named for data set [30] is Macaca fascicularis. The data set is described as follows: Activity at cynomolgus monkey M2 receptor.
The species entered for data set [31] is Rattus norvegicus. Nature of the data set: Activity at rat GABA-A receptor. A digest of the protocol: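 Rat GABAA receptor, benzodiazepine site, radioligand binding in a broad secondary pharmacology panel. IC50 taken from binding. Functional follow-up was run at 10 μM.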

Chain of Muscarinic acetylcholine receptor M4 (Rattus norvegicus) (P08485 whole entry): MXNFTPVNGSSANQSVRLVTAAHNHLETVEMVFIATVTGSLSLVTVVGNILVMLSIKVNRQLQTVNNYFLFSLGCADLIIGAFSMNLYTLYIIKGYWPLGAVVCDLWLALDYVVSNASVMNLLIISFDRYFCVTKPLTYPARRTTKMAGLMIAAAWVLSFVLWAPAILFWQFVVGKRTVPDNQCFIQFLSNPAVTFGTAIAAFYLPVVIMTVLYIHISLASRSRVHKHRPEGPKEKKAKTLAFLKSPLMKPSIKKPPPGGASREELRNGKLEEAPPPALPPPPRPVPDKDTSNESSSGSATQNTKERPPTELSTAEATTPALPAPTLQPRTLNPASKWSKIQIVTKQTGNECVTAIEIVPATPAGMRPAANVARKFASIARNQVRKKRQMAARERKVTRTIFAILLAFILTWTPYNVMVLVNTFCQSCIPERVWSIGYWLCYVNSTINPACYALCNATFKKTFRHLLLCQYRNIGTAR
Chain of Cytochrome P450 2C9 (P11712 whole entry): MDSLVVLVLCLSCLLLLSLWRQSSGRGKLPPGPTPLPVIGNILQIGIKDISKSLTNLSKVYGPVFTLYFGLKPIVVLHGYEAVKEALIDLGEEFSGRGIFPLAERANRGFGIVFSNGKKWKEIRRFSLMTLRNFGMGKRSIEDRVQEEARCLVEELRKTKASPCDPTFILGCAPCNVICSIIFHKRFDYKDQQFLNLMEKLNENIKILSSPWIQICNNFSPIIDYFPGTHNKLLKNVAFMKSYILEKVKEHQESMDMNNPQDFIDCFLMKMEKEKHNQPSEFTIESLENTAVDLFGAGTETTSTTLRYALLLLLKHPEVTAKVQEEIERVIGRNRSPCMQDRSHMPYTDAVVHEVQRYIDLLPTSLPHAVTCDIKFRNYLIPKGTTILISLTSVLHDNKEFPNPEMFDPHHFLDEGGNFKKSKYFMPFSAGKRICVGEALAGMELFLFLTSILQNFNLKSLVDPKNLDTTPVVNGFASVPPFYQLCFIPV
Chain of Cytochrome P450 2D6 (P10635 whole entry): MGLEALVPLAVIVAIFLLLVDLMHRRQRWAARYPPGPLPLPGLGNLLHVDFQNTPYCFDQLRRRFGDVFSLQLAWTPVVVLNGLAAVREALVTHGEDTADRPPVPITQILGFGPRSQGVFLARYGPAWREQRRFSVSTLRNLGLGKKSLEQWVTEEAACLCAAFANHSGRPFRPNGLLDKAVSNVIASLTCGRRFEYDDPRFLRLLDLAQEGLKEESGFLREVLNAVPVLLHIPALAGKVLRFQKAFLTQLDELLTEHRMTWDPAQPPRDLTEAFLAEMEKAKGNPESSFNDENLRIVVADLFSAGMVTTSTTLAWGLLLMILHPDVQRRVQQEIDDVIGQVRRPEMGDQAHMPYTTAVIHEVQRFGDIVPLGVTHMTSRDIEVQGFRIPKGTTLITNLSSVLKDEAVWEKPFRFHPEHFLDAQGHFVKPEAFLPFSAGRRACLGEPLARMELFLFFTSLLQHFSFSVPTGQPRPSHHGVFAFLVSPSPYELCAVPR
Chain of Cytochrome P450 3A4 (P08684 whole entry): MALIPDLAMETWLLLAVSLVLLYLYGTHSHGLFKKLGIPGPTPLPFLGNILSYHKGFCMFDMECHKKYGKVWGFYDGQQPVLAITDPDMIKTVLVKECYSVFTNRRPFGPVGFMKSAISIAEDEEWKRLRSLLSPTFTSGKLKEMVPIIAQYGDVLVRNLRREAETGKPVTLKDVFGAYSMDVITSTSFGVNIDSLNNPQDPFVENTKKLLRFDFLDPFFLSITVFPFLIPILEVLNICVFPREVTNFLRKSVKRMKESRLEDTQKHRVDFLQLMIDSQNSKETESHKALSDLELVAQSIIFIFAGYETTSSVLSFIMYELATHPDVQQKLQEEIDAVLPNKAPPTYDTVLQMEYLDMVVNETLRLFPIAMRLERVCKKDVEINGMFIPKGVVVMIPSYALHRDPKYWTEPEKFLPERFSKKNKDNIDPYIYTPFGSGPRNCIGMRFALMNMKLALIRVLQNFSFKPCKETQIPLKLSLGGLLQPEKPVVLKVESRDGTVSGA

`Cc1nnc2sc(C(=O)NCc3ccc(-c4cccnc4F)cc3)c(N)c2c1C.Cl`: the bioavailability in data set [1] is 54%; in data set [4] it was 47%; in [7], 4.7%. The half-life in data set [2] was 1 h. In addition, the Vd in data set [3] was 0.7 L/kg. The “beta t1/2” value in [5] was found to be 1.3 h. In data set [6], the Vdss is 0.87 L/kg.
As to `Cc1nnc2sc(C(=O)NCc3ccc(-c4cncc(F)c4)cc3)c(N)c2c1C`, the EC50 in [8] (read-out: EC50) worked out at 144 nM. Also, in data set [9], the %max was 78%.
The matching figures for `Cc1nnc2sc(C(=O)NCc3ccccc3-c3ccccc3)c(N)c2c1C`: more than 10000 nM and 30%.
For the compound `Cc1nnc2sc(C(=O)NCc3ccc(-c4ccncc4)cc3)c(N)c2c1C`, the EC50 in [8] (read-out: EC50) amounted to 36 nM. Also, the %max in [9] turned out to be 83%. Moreover, the IC50 in [10] was determined as 9700 nM; in [11], 2300 nM; in data set [12] it was 1300 nM; in [13], 340 nM. For the same compound, in [14], the “beta t1/2” value was found to be 1.5 h. Moreover, the Kp in data set [15] is given as 0.94. Further, in data set [16], the efflux ratio was 1.1. Besides, the unbound share (fraction unbound) in data set [17] stood at 0.013; in [18], 0.037; in data set [19], 0.042.
For the compound `Cc1nnc2sc(C(=O)NCc3ccc(-c4ccccn4)cc3)c(N)c2c1C`, the figures for the EC50 in data set [8] (read-out: EC50) and in [8] (read-out: pEC50 (converted)) were 232 nM and 214 nM, respectively. For the same compound, in data set [9], the %max is 75%.
`Cc1nnc2sc(C(=O)NCc3ccc(-c4ccnnc4)cc3)c(N)c2c1C`: the EC50 in data set [8] (read-out: EC50) was 56 nM. Moreover, the %max in [9] turned out to be 96%.
Compound `Cc1nnc2sc(C(=O)NCc3ccc(-c4cccnc4[18F])cc3)c(N)c2c1C` gave a Kp in data set [20] of 0.75. Also, the results for the Kp uu at 2 h in [21] and in data set [22] were 1.1 and 1, respectively.
`Cc1nnc2sc(C(=O)NCc3ccc(-c4cccnc4F)cc3)c(N)c2c1C`: the %max was found to be 74% in [9], 72% in [23], 49% in data set [24] and 64% in data set [25]. Further, the Kb in [26] is 370 nM; in data set [27] it was 2800 nM; in [28] it was 2100 nM. For the same compound, the result in data set [29], in data set [30] and in data set [31] was inactive.
For the compound `Cc1nnc2sc(C(=O)NCc3ccc(Br)cc3)c(N)c2c1C`, the EC50 in data set [8] (read-out: EC50) is 187 nM; in data set [8] (read-out: pEC50 (converted)), 182 nM. For the same compound, the %max in data set [9] was found to be 82%.
For `Cc1nnc2sc(C(=O)NCc3ccc(-c4ccncc4F)cc3)c(N)c2c1C`, in that order: 1720 nM, 1550 nM and 86%.

The bioavailability is the share of a dose that reaches the circulation, judged against a reference dose that is usually intravenous. In general, Vdss refers to the apparent volume that relates the amount in the body to the concentration in plasma or blood. For orientation: IC50 means the point on the concentration scale where inhibition reaches its midpoint. Usually Kp stands for tissue or fluid exposure divided by exposure in the circulation. What is called efflux ratio is a quotient of directional permeabilities that is used to spot active efflux. By fraction unbound is commonly meant the share of the substance not bound to proteins or other matrix.
